Source: ChEMBL document CHEMBL1121917, “Structure--activity relationships in a broad-spectrum anthelmintic series. Acid chloride phenylhydrazones. 1. Aryl substitutions and chloride variations” (1981)

Assays:
[1] = organism: Mus musculus; test: Percent clearance of Nematospiroides dubius from mouse after oral treatment of 7.55 mg/mouse/day; type: functional
Procedure, shortened: (§1)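 Mice naturally carrying Syphacia obvelata were experimentally infected with Nematospiroides dubius and Hymenolepis nana, then grouped after a 2-week prepatency. Finely ground compound was suspended in aqueous 0.10% carboxymethylcellulose, 0.04% polysorbate 80 and 0.0042% polyparaben, and 0.1 mL was given orally by cannula once daily for 4 days to five mice. Necropsy followed 2 days later, scoring presence or absence of each parasite. Control clearance was subtracted from the treated clearance.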

[2] = organism: Mus musculus; test: Percent clearance of Hymenolepis nana from mouse after oral treatment of 7.5 mg/mouse/day; type: functional; procedure, shortened: as §1
[3] = system: Ovis aries; test: Percent reduction in Trichostrongylus eggs per gram, after treatment of 200 mg/kg dose of compound perorally in sheep; type: functional, Egg; conditions: route oral
Procedure, shortened: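 Lambs naturally parasitized with helminths. Finely ground compound was given orally, either as an aqueous suspension by stomach tube or weighed into gelatin capsules given by balling gun. Activity was assessed by the clinical test method: the reduction in helminth egg counts after treatment.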

[4] = system: Ovis aries; test: Percent reduction in Strongyloides eggs per gram, after treatment with 400 mg/kg dose of compound perorally in sheep; type: functional, Egg; conditions: route oral
Procedure, shortened: (§2)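 Naturally parasitized lambs, dosed orally either with a suspension by stomach tube or with finely ground compound in gelatin capsules by balling gun. Activity was scored by the clinical test method, meaning a significant fall in helminth egg counts after treatment.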

[5] = system: Ovis aries; test: Percent reduction in Haemonchus eggs per gram, after treatment of 200 mg/kg dose of compound perorally in sheep; type: functional, Egg; conditions: route oral
Procedure, shortened: (§3)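 Naturally parasitized lambs received compound orally, either as the aqueous suspension by stomach tube or as finely ground powder in gelatin capsules by balling gun. Activity was judged by the clinical test method, as a significant decrease in posttreatment helminth egg counts.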

[6] = system: Ovis aries; test: Percent reduction in Ostertagia eggs per gram, after treatment of 200 mg/kg dose of compound perorally in sheep; type: functional, Egg; conditions: route oral
Procedure, shortened: (§4)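 Naturally parasitized lambs were dosed orally at the stated mg/kg. Dosing was either as a suspension of finely ground compound by stomach tube, or as ground compound weighed into gelatin capsules and given by balling gun. Activity was scored by the clinical test method: the decrease in posttreatment helminth eggs per gram.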

[7] = system: Ovis aries; test: Percent reduction in Strongyloides eggs per gram, after treatment with 200 mg/kg dose of compound perorally in sheep; type: functional, Egg; conditions: route oral; procedure, shortened: as §2
[8] = system: Ovis aries; test: Percent reduction in Haemonchus eggs per gram, after treatment with 400 mg/kg dose of compound perorally in sheep; type: functional, Egg; conditions: route oral; procedure, shortened: as §4
[9] = organism: Mus musculus; test: Percent clearance of Nematospiroides dubius from mouse after oral treatment of 0.45 mg/mouse/day; type: functional; procedure, shortened: as §1
[10] = organism: Canis familiaris; test: Percent reduction in Uncinaria eggs per gram, after oral treatment of 75 mg/dog dose of compound in a single treatment; type: functional, Canis lupus familiaris, Egg
[11] = system: Ovis aries; test: Percent reduction in Ostertagia eggs per gram, after treatment with 400 mg/kg dose of compound perorally in sheep; type: functional, Egg; conditions: route oral; procedure, shortened: as §2
[12] = organism: Mus musculus; test: Percent clearance of Syphacaia obvelata from mouse after oral treatment of 0.45 mg/mouse/day; type: functional; procedure, shortened: as §1
[13] = system: Ovis aries; test: Percent reduction in Oesophagostomum eggs per gram, after treatment of 200 mg/kg dose of compound perorally in sheep; type: functional, Egg; conditions: route oral; procedure, shortened: as §4
[14] = organism: Canis familiaris; test: Percent reduction in Toxascaris eggs per gram, after oral treatment of 75 mg/dog dose of compound in a single treatment; type: functional, Canis lupus familiaris, Egg
Procedure, shortened: (§5)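 Dogs naturally infected with Toxascaris leonina were experimentally infected with mixed Ancylostoma caninum and Uncinaria stenocephala larvae. Finely ground compound was given orally in gelatin capsules. Three egg count determinations were made before and three after treatment in each experiment.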

[15] = system: Ovis aries; test: Percent reduction in Trichuris eggs per gram, after treatment with 200 mg/kg dose of compound perorally in sheep; type: functional, Egg; conditions: dose 200 mg/kg; route oral; procedure, shortened: as §2
[16] = system: Ovis aries; test: Percent reduction in Trichostrongylus eggs per gram, after treatment with 400 mg/kg dose of compound perorally in sheep; type: functional, Egg; conditions: route oral; procedure, shortened: as §2
[17] = system: Ovis aries; test: Percent reduction in Trichuris eggs per gram, after treatment with 400 mg/kg dose of compound perorally in sheep; type: functional, Egg; conditions: route oral; procedure, shortened: as §2
[18] = organism: Canis familiaris; test: Percent reduction in Uncinaria eggs per gram, after treatment with 200 mg/dog dose of compound in a single treatment; type: functional, Canis lupus familiaris, Egg; procedure, shortened: as §5
[19] = system: Ovis aries; test: Percent reduction in Ostertagia eggs per gram, after treatment with 250 mg/kg dose of compound perorally in sheep; type: functional, Egg; conditions: route oral; procedure, shortened: as §2
[20] = system: Ovis aries; test: Percent reduction in Oesophagostomum eggs per gram, after treatment with 450 mg/kg dose of compound perorally in sheep; type: functional, Egg; conditions: route oral; procedure, shortened: as §4
[21] = system: Ovis aries; test: Percent reduction in Strongyloides eggs per gram, after treatment with 250 mg/kg dose of compound perorally in sheep; type: functional, Egg; conditions: route oral; procedure, shortened: as §2
[22] = system: Ovis aries; test: Percent reduction in Trichostrongylus eggs per gram, after treatment with 250 mg/kg dose of compound perorally in sheep; type: functional, Egg; conditions: route oral
[23] = system: Ovis aries; test: Percent reduction in Haemonchus eggs per gram, after treatment with 450 mg/kg dose of compound perorally in sheep; type: functional, Egg; conditions: route oral; procedure, shortened: as §4
[24] = system: Ovis aries; test: Percent reduction in Ostertagia eggs per gram, after treatment with 450 mg/kg dose of compound perorally in sheep; type: functional, Egg; conditions: route oral; procedure, shortened: as §2
[25] = system: Ovis aries; test: Percent reduction in Oesophagostomum eggs per gram, after treatment with 250 mg/kg dose of compound perorally in sheep; type: functional, Egg; conditions: route oral; procedure, shortened: as §4
[26] = system: Ovis aries; test: Percent reduction in Ostertagia eggs per gram, after treatment with 325 mg/kg dose of compound perorally in sheep; type: functional, Egg; conditions: route oral; procedure, shortened: as §2
[27] = system: Ovis aries; test: Percent reduction in Strongyloides eggs per gram, after treatment with 450 mg/kg dose of compound perorally in sheep; type: functional, Egg; conditions: route oral; procedure, shortened: as §2
[28] = system: Ovis aries; test: Percent reduction in Trichuris eggs per gram, after treatment with 325 mg/kg dose of compound perorally in sheep; type: functional, Egg; conditions: route oral
[29] = system: Ovis aries; test: Percent reduction in Trichuris eggs per gram, after treatment with 450 mg/kg dose of compound perorally in sheep; type: functional, Egg; conditions: route oral; procedure, shortened: as §2
[30] = system: Ovis aries; test: Percent reduction in Haemonchus eggs per gram, after treatment with 250 mg/kg dose of compound perorally in sheep; type: functional, Egg; conditions: route oral; procedure, shortened: as §4
[31] = system: Ovis aries; test: Percent reduction in Nematodirus eggs per gram, after treatment with 450 mg/kg dose of compound perorally in sheep; type: functional, Egg; conditions: route oral; procedure, shortened: as §4
[32] = system: Ovis aries; test: Percent reduction in Moniezia eggs per gram, after treatment with 400 mg/kg dose of compound perorally in sheep; type: functional, Egg; conditions: route oral; procedure, shortened: as §4
[33] = system: Ovis aries; test: Percent reduction in Trichuris eggs per gram, after treatment with 250 mg/kg dose of compound perorally in sheep; type: functional, Egg; conditions: route oral; procedure, shortened: as §2
[34] = system: Ovis aries; test: Percent reduction in Strongyloides eggs per gram, after treatment with 325 mg/kg dose of compound perorally in sheep; type: functional, Egg; conditions: route oral; procedure, shortened: as §2
[35] = system: Ovis aries; test: Percent reduction in Haemonchus eggs per gram, after treatment with 325 mg/kg dose of compound perorally in sheep; type: functional, Egg; conditions: route oral; procedure, shortened: as §4
[36] = organism: Canis familiaris; test: Percent reduction in Ancylostoma eggs per gram, after treatment with 200 mg/dog dose of compound in a single treatment; type: functional, Canis lupus familiaris, Egg
Procedure, shortened: (§6)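 Dogs naturally infected with Toxascaris leonina were experimentally infected with mixed Ancylostoma caninum and Uncinaria stenocephala larvae. Finely ground compound was given orally in gelatin capsules. Fecal egg counts were taken three times before and three times after treatment, and activity was taken as the fall in egg counts.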

[37] = organism: Canis familiaris; test: Percent reduction in Toxascaris eggs per gram, after treatment with 200 mg/dog dose of compound in a single treatment; type: functional, Canis lupus familiaris, Egg; procedure, shortened: as §5
[38] = organism: Mus musculus; test: Percent clearance of Nematospiroides dubius from mouse after oral treatment of 1.87 mg/mouse/day; type: functional; procedure, shortened: as §1
[39] = organism: Canis familiaris; test: Percent reduction in Ancylostoma eggs per gram, after oral treatment of 175 mg/dog dose of compound in a single treatment; type: functional, Canis lupus familiaris, Egg; procedure, shortened: as §6
[40] = system: Ovis aries; test: Percent reduction in Nematodirus eggs per gram, after treatment with 250 mg/kg dose of compound perorally in sheep; type: functional, Egg; conditions: route oral; procedure, shortened: as §4
[41] = organism: Canis familiaris; test: Percent reduction in Uncinaria eggs per gram, after oral treatment of 175 mg/dog dose of compound in a single treatment; type: functional, Canis lupus familiaris, Egg
[42] = system: Ovis aries; test: Percent reduction in Cooperia eggs per gram, after treatment with 400 mg/kg dose of compound perorally in sheep; type: functional, Egg; conditions: route oral; procedure, shortened: as §3
[43] = system: Ovis aries; test: Percent reduction in Trichostrongylus eggs per gram, after treatment with 325 mg/kg dose of compound perorally in sheep; type: functional, Egg; conditions: route oral
[44] = system: Ovis aries; test: Percent reduction in Trichostrongylus eggs per gram, after treatment with 450 mg/kg dose of compound perorally in sheep; type: functional, Egg; conditions: route oral; procedure, shortened: as §2
[45] = organism: Mus musculus; test: Percent clearance of Syphacaia obvelata from mouse after oral treatment of 1.87 mg/mouse/day; type: functional; procedure, shortened: as §1
[46] = organism: Mus musculus; test: Percent clearance of Syphacaia obvelata from mouse after oral treatment of 0.57 mg/mouse/day; type: functional; procedure, shortened: as §1
[47] = organism: Mus musculus; test: Percent clearance of Nematospiroides dubius from mouse after oral treatment of 0.57 mg/mouse/day; type: functional; procedure, shortened: as §1

O=[N+]([O-])c1ccc(/C(Cl)=N/Nc2ccccc2)cc1
Parasite_Clearance [1]: 0% | Parasite_Clearance [2]: 0%

Fc1c(F)c(F)c(/C(Cl)=N/Nc2ccccc2)c(F)c1F
Reduction [3]: 0% | Reduction [4]: 99% | Reduction [5]: 85% | Reduction [6]: 93% | Reduction [7]: 93% | Reduction [8]: 96% | Parasite_Clearance [9]: 0% | Reduction [10]: 100% | Reduction [11]: 95% | Parasite_Clearance [12]: 0% | Reduction [13]: 100% | Reduction [14]: 71.4% | Reduction [15]: 10% | Reduction [16]: 96% | Reduction [17]: 88%

Cl/C(=N\Nc1c(Cl)cc(Cl)cc1Cl)c1ccccc1
Reduction [18]: 59% | Reduction [19]: 100% | Reduction [20]: 0% | Reduction [21]: 95% | Reduction [22]: 98% | Reduction [23]: 94% | Reduction [24]: 100% | Reduction [25]: 95% | Reduction [26]: 98% | Reduction [27]: 100% | Reduction [28]: 0% | Reduction [29]: 29% | Reduction [30]: 98% | Reduction [8]: 85% | Reduction [31]: 63% | Reduction [32]: 100% | Reduction [33]: 63% | Reduction [34]: 79% | Reduction [35]: 99% | Reduction [36]: 87% | Reduction [37]: 67% | Parasite_Clearance [38]: 80% | Reduction [39]: 31% | Reduction [40]: 82% | Reduction [41]: 26% | Reduction [11]: 100% | Reduction [42]: 100% | Reduction [43]: 33% | Reduction [16]: 77% | Reduction [17]: 14% | Reduction [44]: 100% | Parasite_Clearance [45]: 20%

Cl/C(=N\Nc1ccccc1)c1cc(Cl)cc(Cl)c1
Parasite_Clearance [46]: 25% | Parasite_Clearance [47]: 0%
